Holding throughout (type): functional
For assay [1], the species on record is Rattus norvegicus. Description: Hypolipidemic effects(plasma cholesterol) in male rats. In outline:
(§1)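 Male rats, 10 per group, fed 7 days on chow with 10% fat (5.5% added peanut oil), 1.5% cholesterol and 0.1% cholic acid. Oral gavage on days 4-7 in 4% acacia, usually 50 mg/kg daily. Fasted overnight, killed day 8, atrial blood into EDTA. Plasma cholesterol, TG and HDL cholesterol (after MnCl2/heparin precipitation) by Autoanalyzer. % change vs controls, Student's t test.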

For assay [2], the system named is Rattus norvegicus. Description: Hypolipidemic effects (high-density lipoprotein (HDL) cholesterol) in male rats; Compound was screening orally at 50 mg/Kg. The procedure, abridged: as §1
Assay [3] is filed under the species Rattus norvegicus. Put plainly: Hypolipidemic effects(plasma TG) in male rats. The procedure, abridged:
as §1

The species entered for assay [4] is Rattus norvegicus. Put plainly: Hypolipidemic effects(liver weight) in male rats. In outline:
as §1

Assay [5] has as its system Rattus norvegicus. Put plainly: Hypolipidemic effects (low-density lipoprotein (LDL) cholesterol) in male rats; Compound was screening orally at 50 mg/Kg. In outline: as §1

For the compound `COC(=O)C(C)(C)CCCOc1cc(OCCCC(C)(C)C(=O)OC)c(C(C)(C)C)cc1C(C)(C)C`, the Change in assay [1], in assay [2], in assay [3], in assay [4] and in assay [5] was 0% each time.
In the case of `CC(C)(CCCOc1ccc(OCCCC(C)(C)C(=O)O)c(C(O)c2ccccc2)c1)C(=O)O` (configuration not stated), the Change is recorded as -17% in assay [1]; 410% in assay [2]; 27% in assay [3]; 16% in assay [4]; -42% in assay [5].
For `COC(=O)C(C)(C)CCCOc1cc(OCCCC(C)(C)C(=O)OC)c(Cl)cc1Cl`, in that order: 0%, 0%, 0%, 0% and 0%.
The like results for `COC(=O)C(C)(C)CCCOc1cccc(OCCCC(C)(C)C(=O)OC)c1NC(C)=O` were, in that order, 0%, 0%, 0%, 0% and 0%.
Take `CC(C)(CCCOc1ccc(-c2ccc(OCCCC(C)(C)C(=O)O)cc2)cc1)C(=O)O`: the Change in assay [1] was -30%; in assay [2] it was 138%; in assay [3], 0%; in assay [4] it was 15%.
The like results for `COC(=O)C(C)(C)CCCOc1cc(C(C)(C)C)c(OCCCC(C)(C)C(=O)OC)cc1C(C)(C)C` were, in that order, 0%, 0%, -15% and 0%.
Consider `COC(=O)C(C)(C)CCCOc1ccc(OCCCC(C)(C)C(=O)OC)c(C#N)c1C#N`, for which the Change in assay [1], in assay [2], in assay [3], in assay [4] and in assay [5] was 0% throughout.
Regarding `CC(C)(CCCOc1ccc(S(=O)(=O)c2ccc(OCCCC(C)(C)C(=O)O)cc2)cc1)C(=O)O`, the Change in assay [1] is 0%; in assay [2], 26%; in assay [3], 0%; in assay [4] it was 10%; in assay [5], 0%.
Consider `COC(=O)c1c(OCCCC(C)(C)C(=O)OC)cccc1OCCCC(C)(C)C(=O)OC`, for which the Change in assay [1] was determined as 0%; in assay [2], 21%; in assay [3], 0%; in assay [4], 0%; in assay [5] it was 0%.
For the compound `CC(C)(CCCCOc1ccc(OCCCCC(C)(C)C(=O)O)c(-c2ccccc2)c1)C(=O)O`, the Change in assay [1] is given as -49%; in assay [2], 51%; in assay [3] it was 0%; in assay [4] it was 8%; in assay [5], -53%.
For `COC(=O)C(C)(C)CCCOc1ccc(OCCCC(C)(C)C(=O)OC)c(/C=N/N=C(\N)S)c1`, in that order: 0%, 0%, 0%, 0% and 0%.
Turning to `CC(C)(CCCOc1cccc(OCCCC(C)(C)C(=O)O)c1)C(=O)O`, the Change in assay [1] was -52%; in assay [2], 294%; in assay [3] it was 0%; in assay [4] it was 17%.
As to `COC(=O)C(C)(C)CCCOc1ccc(Cl)c(OCCCC(C)(C)C(=O)OC)c1`, the Change in assay [1] is reported as -42%; in assay [2] it was 37%; in assay [3] it was 0%; in assay [4], 8%; in assay [5], 80%.
Regarding `C/C=C/c1cc(OCCCC(C)(C)C(=O)OC)ccc1OCCCC(C)(C)C(=O)OC`, the Change in assay [1] is listed as -39%; in assay [2] it was 268%; in assay [3] it was -31%; in assay [4] it was 29%; in assay [5], -66%.
The like results for `CC(C)(CCCOc1ccc(OCCCC(C)(C)C(=O)O)c(-c2ccc(Cl)cc2Cl)c1)C(=O)O` were, in that order, -45%, 64%, -20%, 0% and -54%.
For `CCC(O)c1cc(OCCCC(C)(C)C(=O)O)ccc1OCCCC(C)(C)C(=O)O` (configuration not stated), in that order: 0%, 947%, 0%, 34% and -62%.
For `COC(=O)C(C)(C)CCCOc1ccc(C=O)c(OCCCC(C)(C)C(=O)OC)c1`, in that order: -18%, 79%, 0%, 11% and -30%.
Turning to `COC(=O)C(C)(C)CCCOc1ccccc1OCCCC(C)(C)C(=O)OC`, the Change is reported as -40% in assay [1], 0% in assay [2], -30% in assay [3] and 0% in assay [4].
As for `CC(C)(CCCOc1ccc(OCCCC(C)(C)C(=O)O)c(-c2ccccc2Cl)c1)C(=O)O`, the Change was 0% in assay [1]; 480% in assay [2]; 38% in assay [3]; 23% in assay [4]; -38% in assay [5].
In the case of `COc1ccc(-c2cc(OCCCC(C)(C)C(=O)O)ccc2OCCCC(C)(C)C(=O)O)cc1`, the Change in assay [1] is given as -30%; in assay [2] it was 52%; in assay [3], -30%; in assay [4], 0%; in assay [5], -38%.
Consider `COC(=O)C(C)(C)CCCOc1ccc(OCCCC(C)(C)C(=O)OC)c(-c2nnco2)c1`, for which the Change in assay [1] is on record as -26%; in assay [2] it was 31%; in assay [3], 0%; in assay [4], 11%; in assay [5] it was -33%.
Turning to `COC(=O)C(C)(C)CCCOc1cccc(OCCCC(C)(C)C(=O)OC)c1C`, the Change in assay [1] is listed as -37%; in assay [2], 385%; in assay [3], -15%; in assay [4], 33%.
As for `CC(C)(CCCOc1ccc(OCCCC(C)(C)C(=O)O)c(S(=O)(=O)c2ccccc2)c1)C(=O)O`, the Change in assay [1] is given as -32%; in assay [2], 303%; in assay [3] it was 35%; in assay [4], 10%; in assay [5], -53%.
For `CC(C)(CCCOc1ccc(OCCCC(C)(C)C(=O)Oc2ccc(C(C)(C)C)cc2)cc1)C(=O)Oc1ccc(C(C)(C)C)cc1`, in that order: 0%, 0%, 0%, 0% and 0%.
For `COC(=O)C(C)(C)CCCOc1cc(C)c(OCCCC(C)(C)C(=O)OC)cc1C`, in that order: -30%, 688%, 27%, 14% and -64%.
For `CCCCCCCCCCCCc1ccc(OCCCC(C)(C)C(=O)O)cc1OCCCC(C)(C)C(=O)O`, in that order: 0%, 0%, 0%, 0% and -12%.
In the case of `Cc1cc(OCCCC(C)(C)C(=O)O)c(C)c(C)c1OCCCC(C)(C)C(=O)O`, the Change in assay [1] is reported as -37%; in assay [2], 165%; in assay [3], 42%; in assay [4], 21%.
For `CC(C)(CCCOc1ccc(OCCCC(C)(C)C(=O)OCc2cccnc2)c(-c2ccccc2)c1)C(=O)OCc1cccnc1`, the Change in assay [1] is listed as 63%; in assay [2], 594%; in assay [3], 0%; in assay [4] it was 19%; in assay [5], 0%.
Regarding `COC(=O)C(C)(C)CCCOc1cc(C)cc(OCCCC(C)(C)C(=O)OC)c1`, the Change in assay [1] was -62%; in assay [2] it was 262%; in assay [3], -53%; in assay [4], 18%.
As for `CCOC(=O)C(C)(C)CCCOc1ccc(OCCCC(C)(C)C(=O)OCC)c(-c2ccccc2)c1`, the Change is recorded as 43% in assay [1]; 536% in assay [2]; 0% in assay [3]; 20% in assay [4]; -18% in assay [5].
For `COC(=O)C(C)(C)CCCOc1ccc(C(C)(C)c2ccc(OCCCC(C)(C)C(=O)OC)cc2)cc1`, in that order: 0%, 0%, 0%, 0% and 0%.
The like results for `COC(=O)C(C)(C)CCCOc1ccc(OCCCC(C)(C)C(=O)OC)c(C2CCCCC2)c1` were, in that order, -49%, 35%, -24%, 6% and -54%.
The like results for `COC(=O)c1ccc(OCCCC(C)(C)C(=O)OC)cc1OCCCC(C)(C)C(=O)OC` were, in that order, 0%, 0%, 0%, 0% and 0%.
In the case of `CC(C)(CCCOc1ccc(Sc2ccc(OCCCC(C)(C)C(=O)O)cc2)cc1)C(=O)O`, the Change in assay [1] is on record as -35%; in assay [2], 0%; in assay [3], 20%; in assay [4], 0%.
With `COC(=O)C(C)(C)CCCOc1ccc(OCCCC(C)(C)C(=O)OC)c(C(C)=O)c1`, the Change in assay [1] is recorded as 0%; in assay [2], 381%; in assay [3], 20%; in assay [4], 21%; in assay [5], -39%.

Values taken from ChEMBL document CHEMBL1122242, “Phenylenebis(oxy)bis[2,2-dimethylpentanoic acid]s: agents that elevate high-density lipoproteins” (1983).
